Experimental findings from ChEMBL document CHEMBL3525946, “Species comparison of in vivo P-glycoprotein-mediated brain efflux using mdr1a-deficient rats and mice” (Drug Metab Dispos, 2012) are described below.

A short description of series [1]: Total drug level in wild type Crl:CF1 mouse brain expressing Abcb1a mutant at 4 mg/kg/day administered through continuous minipump treatment for 3 days by UPLC-MS analysis. Type of series: ADME, organism-based. The following applies: other: continuous minipump, read-out: Drug uptake. The method in brief:
(§1)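 Drug was infused subcutaneously by osmotic minipump for 3 days to steady state, at 1 µl/h in mice and 10 µl/h in rats, with doses derived from body weight and delivery rate. Animals were decapitated. Plasma came from EDTA trunk blood spun at 5000 g for 10 min at 4 °C. Whole brain was homogenised 1:4 in 70% acetonitrile and the supernatant kept. Samples were protein-precipitated with internal standard and analysed by UPLC. n=3-5, mean ± SEM.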

Series [2] in a line: Percentage unbound in Sprague-Dawley rat plasma at 1 uM after 5 hrs by equilibrium dialysis method. The format is ADME, cell-free. Summed up: (§2)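 Equilibrium dialysis (12-14 kDa membrane) of plasma or brain homogenate from naïve male Sprague-Dawley rats or Crl:NMRI(Han) mice. Donor side spiked to 1 µM final; receiver phosphate buffer pH 7.4; 37°C for 5 h. Buffer phase quantified by LC-MS. Brain fu corrected for homogenate dilution to intact tissue. Mean of two independent determinations.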
(In equilibrium dialysis only unbound substance equilibrates across the membrane.)

The nature of series [3]: Total plasma concentration in wild type Crl:CF1 mouse expressing Abcb1a mutant at 4 mg/kg/day administered through continuous minipump treatment for 3 days by UPLC-MS analysis. The format is ADME, organism-based. The conditions noted are these: other: continuous minipump. The method in brief:
as §1

Series [4] can be described thus: Total drug level in mdr1a-deficient mouse brain at 4 mg/kg/day administered through continuous minipump treatment for 3 days by UPLC-MS analysis. Type of series: ADME, organism-based. The following applies: other: continuous minipump, read-out: Drug uptake. The method in brief:
as §1

Series [5] in a line: Percentage unbound in Sprague-Dawley rat brain at 1 uM after 5 hrs by equilibrium dialysis method. The format is ADME, tissue-based. The method in brief:
as §2

Series [6] is described as follows: Total drug level in mdr1a-deficient rat brain at 5 mg/kg/day administered through continuous minipump treatment for 3 days by UPLC-MS analysis. Type of series: ADME, organism-based. The following applies: other: continuous minipump, read-out: Drug uptake. Summed up:
as §1

A short description of series [7]: Total brain to plasma partition coefficient of the compound in wild type Crl:CF1 mouse expressing Abcb1a mutant at 4 mg/kg/day administered through continuous minipump treatment for 3 days. The following applies: brain and plasma, other: continuous minipump.
A short description of series [8]: Percentage unbound in Crl:NMRI(Han) mouse brain at 1 uM after 5 hrs by equilibrium dialysis method. Type of series: ADME, tissue-based. The method in brief: as §2
A short description of series [9]: Total plasma concentration in mdr1a-deficient rat at 5 mg/kg/day administered through continuous minipump treatment for 3 days by UPLC-MS analysis. Type of series: ADME, organism-based. The following applies: other: continuous minipump. The method in brief:
as §1

The nature of series [10]: Unbound brain to plasma partition coefficient of the compound in wild type Sprague-Dawley rat expressing Abcb1a at 5 mg/kg/day administered through continuous minipump treatment for 3 days. The format is ADME, organism-based. The conditions noted are these: other: continuous minipump, read-out: K(p,uu,brain). The method in brief: (§3)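 Kp,uu = Cbrain,total × fu,brain / Cplasma,total × fu,plasma, using steady-state totals from 3-day subcutaneous minipump infusion. Free fractions came from equilibrium dialysis (12-14 kDa membrane) of naive Sprague-Dawley rat or NMRI mouse plasma or brain homogenate spiked to 1 µM final, against pH 7.4 phosphate buffer for 5 h at 37 °C, read by LC-MS and corrected for brain dilution. fu is the mean of two determinations.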

Series [11] can be described thus: Unbound brain to plasma partition coefficient of the compound in mdr1a-deficient mouse at 4 mg/kg/day administered through continuous minipump treatment for 3 days. Type of series: ADME, organism-based. The conditions noted are these: other: continuous minipump, read-out: K(p,uu,brain). The method in brief: as §3
The nature of series [12]: Total drug level in wild type Sprague-Dawley rat brain expressing Abcb1a at 5 mg/kg/day administered through continuous minipump treatment for 3 days by UPLC-MS analysis. The format is ADME, organism-based. The conditions noted are these: other: continuous minipump, read-out: Drug uptake. Summed up:
as §1

Series [13] can be described thus: Total brain to plasma partition coefficient of the compound in mdr1a-deficient Sprague-Dawley rat at 5 mg/kg/day administered through continuous minipump treatment for 3 days. The following applies: brain and plasma, other: continuous minipump.
A short description of series [14]: Total plasma concentration in wild type Sprague-Dawley rat expressing Abcb1a at 5 mg/kg/day administered through continuous minipump treatment for 3 days by UPLC-MS analysis. Type of series: ADME, organism-based. The following applies: other: continuous minipump. Summed up: as §1
Series [15] in a line: Unbound brain to plasma partition coefficient of the compound in mdr1a-deficient rat at 5 mg/kg/day administered through continuous minipump treatment for 3 days. Type of series: ADME, organism-based. The conditions noted are these: other: continuous minipump, read-out: K(p,uu,brain). Summed up:
as §3

Series [16] is described as follows: Total brain to plasma partition coefficient of the compound in wild type Sprague-Dawley rat expressing Abcb1a at 5 mg/kg/day administered through continuous minipump treatment for 3 days. The conditions noted are these: brain and plasma, other: continuous minipump.
The nature of series [17]: Unbound brain to plasma partition coefficient of the compound in wild type Crl:CF1 mouse expressing Abcb1a mutant at 4 mg/kg/day administered through continuous minipump treatment for 3 days. The format is ADME, organism-based. The conditions noted are these: other: continuous minipump, read-out: K(p,uu,brain). The method in brief:
as §3

Series [18] is described as follows: Total plasma concentration in mdr1a-deficient mouse at 4 mg/kg/day administered through continuous minipump treatment for 3 days by UPLC-MS analysis. Type of series: ADME, organism-based. The following applies: other: continuous minipump. The method in brief: as §1
Series [19] in a line: Percentage unbound in Crl:NMRI(Han) mouse plasma at 1 uM after 5 hrs by equilibrium dialysis method. Type of series: ADME, cell-free. Summed up:
as §2

The nature of series [20]: Total brain to plasma partition coefficient of the compound in mdr1a-deficient mouse at 4 mg/kg/day administered through continuous minipump treatment for 3 days. The conditions noted are these: other: continuous minipump.
Series [21] is described as follows: Total drug level in wild type Sprague-Dawley rat brain expressing Abcb1a at 9 mg/kg/day administered through continuous minipump treatment for 3 days by UPLC-MS analysis. Type of series: ADME, organism-based. The conditions noted are these: other: continuous minipump, read-out: Drug uptake. Summed up: as §1
The nature of series [22]: Unbound brain to plasma partition coefficient of the compound in wild type Crl:CF1 mouse expressing Abcb1a mutant at 12 mg/kg/day administered through continuous minipump treatment for 3 days. Type of series: ADME, organism-based. The following applies: other: continuous minipump, read-out: K(p,uu,brain). Summed up: as §3
Series [23] can be described thus: Unbound brain to plasma partition coefficient of the compound in mdr1a-deficient mouse at 12 mg/kg/day administered through continuous minipump treatment for 3 days. The format is ADME, organism-based. The conditions noted are these: other: continuous minipump, read-out: K(p,uu,brain). The method in brief:
as §3

Series [24] in a line: Unbound brain to plasma partition coefficient of the compound in wild type Sprague-Dawley rat expressing Abcb1a at 9 mg/kg/day administered through continuous minipump treatment for 3 days. Type of series: ADME, organism-based. The conditions noted are these: other: continuous minipump, read-out: K(p,uu,brain).
The nature of series [25]: Total drug level in mdr1a-deficient mouse brain at 12 mg/kg/day administered through continuous minipump treatment for 3 days by UPLC-MS analysis. The format is ADME, organism-based. The conditions noted are these: other: continuous minipump, read-out: Drug uptake. The method in brief:
as §1

Series [26] is described as follows: Total plasma concentration in wild type Crl:CF1 mouse expressing Abcb1a mutant at 12 mg/kg/day administered through continuous minipump treatment for 3 days by UPLC-MS analysis. The format is ADME, organism-based. The conditions noted are these: other: continuous minipump. The method in brief: as §1
The nature of series [27]: Total drug level in mdr1a-deficient rat brain at 9 mg/kg/day administered through continuous minipump treatment for 3 days by UPLC-MS analysis. The format is ADME, organism-based. The conditions noted are these: other: continuous minipump, read-out: Drug uptake. The method in brief: as §1
Series [28] in a line: Total brain to plasma partition coefficient of the compound in mdr1a-deficient mouse at 12 mg/kg/day administered through continuous minipump treatment for 3 days. The format is ADME, organism-based. The following applies: other: continuous minipump. The method in brief: (§4)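 Rats (SD-Abcb1a knockout or wild-type, 350-500 g) or mice (Crl:CF1-Abcb1a mutant or CF-1 background, 25-45 g) received drug by subcutaneous osmotic minipump (pump content as free base) for 3 days to steady state. After decapitation, trunk EDTA plasma and whole brain (homogenised 1:4 in 70% acetonitrile) were assayed by UPLC. Kp = total brain/total plasma concentration. n=3-5, mean ± SEM.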

A short description of series [29]: Total brain to plasma partition coefficient of the compound in wild type Crl:CF1 mouse expressing Abcb1a mutant at 12 mg/kg/day administered through continuous minipump treatment for 3 days. The following applies: brain and plasma, other: continuous minipump. Type of series: ADME, organism-based. The method in brief: as §4
The nature of series [30]: Total plasma concentration in wild type Sprague-Dawley rat expressing Abcb1a at 9 mg/kg/day administered through continuous minipump treatment for 3 days by UPLC-MS analysis. Type of series: ADME, organism-based. The following applies: other: continuous minipump. Summed up: as §1
The nature of series [31]: Total drug level in wild type Crl:CF1 mouse brain expressing Abcb1a mutant at 12 mg/kg/day administered through continuous minipump treatment for 3 days by UPLC-MS analysis. The following applies: other: continuous minipump, read-out: Drug uptake. The format is ADME, organism-based. Summed up: as §1
Series [32] can be described thus: Total plasma concentration in mdr1a-deficient rat at 9 mg/kg/day administered through continuous minipump treatment for 3 days by UPLC-MS analysis. The format is ADME, organism-based. The following applies: other: continuous minipump. Summed up:
as §1

The nature of series [33]: Unbound brain to plasma partition coefficient of the compound in mdr1a-deficient rat at 9 mg/kg/day administered through continuous minipump treatment for 3 days. Type of series: ADME, organism-based. The following applies: other: continuous minipump, read-out: K(p,uu,brain).
Series [34] is described as follows: Total brain to plasma partition coefficient of the compound in mdr1a-deficient rat at 9 mg/kg/day administered through continuous minipump treatment for 3 days. The format is ADME, organism-based. The conditions noted are these: brain and plasma, other: continuous minipump.
The nature of series [35]: Total brain to plasma partition coefficient of the compound in wild type Sprague-Dawley rat expressing Abcb1a at 9 mg/kg/day administered through continuous minipump treatment for 3 days. The following applies: brain and plasma, other: continuous minipump. Type of series: ADME, organism-based.
The nature of series [36]: Total plasma concentration in mdr1a-deficient mouse at 12 mg/kg/day administered through continuous minipump treatment for 3 days by UPLC-MS analysis. The following applies: other: continuous minipump. The format is ADME, organism-based. Summed up: as §1

Turning to `Cc1nc2n(c(=O)c1CCN1CCC(c3noc4cc(F)ccc34)CC1)CCCC2` [RISPERIDONE], the concentration at 72 h was found to be 21 ng/g in series [1]; 43 ng/mL in [3]; 149 ng/g in series [4]; 295 ng/g in [6]; 168 ng/mL in [9]; 41 ng/g in [12]. For the same molecule, the results for the concentration at 72 h in [14] and in [18] were 194 ng/mL and 40 ng/mL, respectively. Further, the fraction unbound (usually free concentration divided by total concentration) at 5 h, 1 µM is 0.11 in [2], 0.09 in series [5], 0.058 in series [8] and 0.27 in series [19]. Also, the Kp (usually the ratio of the level in a tissue or fluid to that in plasma or blood) at 72 h in [7] came to 0.52; in series [13], 1.9; in series [16], 0.22; in series [20], 3.8. The Kp uu at 72 h was 0.17 in series [10], 0.81 in series [11], 1.4 in series [15] and 0.11 in series [17].
As for `COc1ccc(C(CN(C)C)C2(O)CCCCC2)cc1.Cl` (stereo not given) [VENLAFAXINE HYDROCHLORIDE], the concentration at 72 h worked out at 158 ng/g in series [21]; 828 ng/g in [25]; 85 ng/mL in [26]; 389 ng/g in series [27]; 50 ng/mL in series [30]; 403 ng/g in [31]. Besides, the concentration at 72 h in [32] worked out at 63 ng/mL; in [36], 105 ng/mL. The fraction unbound at 5 h, 1 µM is 0.64 in series [2], 0.092 in series [5], 0.18 in series [8] and greater than 0.99 in series [19]. In addition, the Kp uu at 72 h in [22] stood at 0.86; in [23], 1.4; in series [24] it was 0.45; in series [33], 0.89. Also, the concentration ratio (Kp) at 72 h in [28] was 8.3; in [29], 4.7; in series [34], 6.3; in [35], 3.3.
